In brackets after ≈: the same amount, converted by molar mass. Activity calls are given as the source filed them. No cut-off for these calls is given here.

The subject of series [1] is Staphylococcus aureus. As to the kind of experiment: Antibacterial activity against […] Staphylococcus aureus ATCC 29213 after 16 hrs by spectrophotometric analysis. The series is classed as functional. To be noted: ATCC 29213, 16 h.
For series [2], the target named is T1, Cell division protein FtsZ (Staphylococcus aureus) (UniProt P0A031).
T1 sequence (whole entry): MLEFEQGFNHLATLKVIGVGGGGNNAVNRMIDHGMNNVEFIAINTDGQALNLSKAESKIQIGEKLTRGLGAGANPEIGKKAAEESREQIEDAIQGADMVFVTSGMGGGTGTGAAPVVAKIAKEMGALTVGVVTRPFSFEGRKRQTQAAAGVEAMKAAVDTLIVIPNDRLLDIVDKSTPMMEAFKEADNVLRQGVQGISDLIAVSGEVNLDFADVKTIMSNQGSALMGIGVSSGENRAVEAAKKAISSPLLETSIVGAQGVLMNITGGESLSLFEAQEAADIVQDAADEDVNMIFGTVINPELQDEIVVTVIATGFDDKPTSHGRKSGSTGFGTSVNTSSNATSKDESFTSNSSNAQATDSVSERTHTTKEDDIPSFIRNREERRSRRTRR
As to the kind of experiment: Inhibition of Staphylococcus aureus FtsZ assessed as increase in cell volume at 0.5 ug/ml after overnight incubation by phase-contrast light microscopic analysis. The essentials: (§1)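 S. aureus grown overnight with compound at levels starting from the previously determined MIC. Untreated cultures served as negative control. Examined by phase-contrast microscopy at 630×.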

The target in series [3] is T1, Cell division protein FtsZ (Staphylococcus aureus). The experiment in a line: Inhibition of Staphylococcus aureus FtsZ assessed as bacterial swelling at 0.5 ug/ml after overnight incubation by phase-contrast light microscopic analysis. The essentials: as §1
Series [4] is described as follows: Cytotoxicity against human MRC5 cells assessed as reduction in cell viability after 24 hrs by MTT assay. Format: toxicity, cell-based. The note with it: mrc5, 24 h. The essentials: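 MRC-5 lung fibroblasts (DMEM, 10% heat-inactivated calf serum, 37 °C, 5% CO₂) at 10⁴ cells/well were exposed 24 h to twofold serial dilutions in DMEM. Then 1 mg/ml MTT in serum-free DMEM for 3 h, DMSO solubilisation, A570. Cytotoxicity % = 100 − (sample OD/untreated OD) × 100; TD₅₀/TD₉₀ are concentrations cutting viability 50/90%.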
For orientation: Formazan colour is commonly taken as a measure of viable cells.

The nature of series [5]: Therapeutic index, ratio of TD90 for human MRC5 cells to MBC for […] Staphylococcus aureus ATCC 29213. The series is classed as cell-based. To be noted: read-out: TI. The essentials:
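Ratio of TD₉₀ (MTT assay on MRC-5, 24 h exposure) to MBC against MRSA ATCC 29213 (LB tube assay, wash-out and overnight regrowth by OD600).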

The target in series [6] is T1, Cell division protein FtsZ (Staphylococcus aureus). The experiment in a line: Inhibition of Staphylococcus aureus FtsZ assessed as cellular desegregation at 0.5 ug/ml after overnight incubation by phase-contrast light microscopic analysis. The essentials: as §1
The target is the same in series [7]. The experiment in a line: Inhibition of Staphylococcus aureus FtsZ assessed as increase in cell volume at 1 ug/ml after overnight incubation by phase-contrast light microscopic analysis. In outline:
as §1

Series [8] has the same target. As to the kind of experiment: Inhibition of Staphylococcus aureus FtsZ assessed as bacterial swelling at 1 ug/ml after overnight incubation by phase-contrast light microscopic analysis. In outline:
as §1

The target is the same in series [9]. The experiment in a line: Inhibition of Staphylococcus aureus FtsZ assessed as cellular desegregation at 1 ug/ml after overnight incubation by phase-contrast light microscopic analysis. In outline:
as §1

Series [10] shares this target. As to the kind of experiment: Inhibition of Staphylococcus aureus FtsZ assessed as cellular desegregation at 1 ug/ml after 16 hrs by transmission electron microscopic analysis. The essentials:
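S. aureus at 10⁹ cells/ml grown 16 h at 37 °C with compound, untreated control included. Cells were pelleted at 3100 × g for 5 min, fixed in 2.5% glutaraldehyde in 0.1 M Na cacodylate pH 7.4 for 1 h at 4 °C, post-fixed in 1% OsO₄ for 1 h at 4 °C, and examined by TEM for septum and ultrastructure.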

By MBC is commonly meant the lowest tested concentration that kills the bacteria rather than only halting them. A high value points to weaker bactericidal potency. What is called MIC is the least concentration at which growth counts as inhibited. Turning to `C#Cc1ccc2c(c1)OC(COc1ccc(F)c(C(N)=O)c1F)CO2` (centres undefined), in series [1], the MBC came to 0.625 µg/mL (≈ 1.81 µM). The same molecule came in with an MIC in series [1] of 0.313 µg/mL (≈ 0.906 µM). Further, the inhibition entry in [2], in [3] and in [6] was “Active” each time. For the same molecule, the TD90 in [4] turned out to be 400 µg/mL. Besides, in [5], the selectivity ratio was 640.

Turning to `CS(=O)(=O)Nc1ccc2c(c1)OC(COc1ccc(F)c(C(N)=O)c1F)CO2` (centres undefined), the minimal inhibitory concentration (MIC) in series [1] is more than 100 µg/mL.

Take `COC(=O)c1ccc2c(c1)OC(COc1ccc(F)c(C(N)=O)c1F)CO2` (centres undefined): the inhibition entry in series [7], in series [8], in [9] and in [10] was “Active” each time. The MBC in series [1] was 0.625 µg/mL (≈ 1.65 µM). In series [1], this molecule came in with an MIC of 0.625 µg/mL (≈ 1.65 µM). For the same molecule, in series [4], the TD90 was more than 1280 µg/mL. Besides, the selectivity ratio in series [5] is more than 1280.

Consider `NC(=O)c1c(F)ccc(OCC2COc3ccc(F)cc3O2)c1F` (centres undefined), for which, in series [1], the MBC stood at 2.5 µg/mL (≈ 7.37 µM) and it took 2.5 µg/mL (≈ 7.37 µM) to inhibit growth (MIC).

As to `NC(=O)c1c(F)ccc(OCC2COc3ccc(Br)cc3O2)c1F` (centres undefined), in series [1], the MBC came to 0.625 µg/mL (≈ 1.56 µM) and the lowest concentration to inhibit growth (MIC) was 0.625 µg/mL (≈ 1.56 µM). For the same molecule, the TD90 in series [4] was more than 800 µg/mL. The selectivity ratio in series [5] is more than 1280.

In [1], `NC(=O)c1c(F)ccc(OCC2CCc3ccccc3O2)c1F` (centres undefined) displayed an MBC of 5 µg/mL (≈ 15.7 µM) and an MIC of 5 µg/mL (≈ 15.7 µM).

Turning to `C=Cc1ccc2c(c1)OC(COc1ccc(F)c(C(N)=O)c1F)CO2` (centres undefined), in [1], the MBC stood at 1.25 µg/mL (≈ 3.6 µM) and the minimum inhibitory concentration (MIC) is 0.625 µg/mL (≈ 1.8 µM). Moreover, the TD90 in series [4] was more than 800 µg/mL. Also, the selectivity ratio in [5] was more than 640.

Regarding `NC(=O)c1c(F)ccc(OCc2ccc3c(c2)OCCO3)c1F`, in [1], the minimal bactericidal concentration (MBC) is 100 µg/mL (≈ 311 µM) and the MIC came to 100 µg/mL (≈ 311 µM).

In the case of `NC(=O)c1c(F)ccc(OC(CO)COc2ccccc2)c1F` (centres undefined), in [1], the MIC was more than 100 µg/mL.

Regarding `CCCCNC(=O)c1ccc2c(c1)OC(COc1ccc(F)c(C(N)=O)c1F)CO2` (centres undefined), the MIC in [1] is more than 100 µg/mL.

In series [1], `NC(=O)c1c(F)ccc(OCC2COc3ccc(C(F)(F)F)cc3O2)c1F` (centres undefined) gave an MBC of 2.5 µg/mL (≈ 6.42 µM) and an MIC of 2.5 µg/mL (≈ 6.42 µM).

The values above are taken from ChEMBL document CHEMBL3856196, “3-(Benzodioxan-2-ylmethoxy)-2,6-difluorobenzamides bearing hydrophobic substituents at the 7-position of the benzodioxane nucleus potently inhibit methicillin-resistant Sa and Mtb cell division” (Eur J Med Chem, 2016).
